Legend:
L1210 [1] = assay: Antitumor activity expressed as life span was determined against inoculated L1210 leukemia cells (1*10e6) in mice by 90 mg/kg dosage of compound (qd (x 3), for days 1, 4, 7); assay type: functional, Mus musculus
Summary of the method: (§1)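 Female mice (~18 g, housed six per cage) received L1210 cells intraperitoneally on day 0. Drug was made fresh and injected at 0.01 mL/g; the stated dose is per injection. Controls received the same volume of 0.154 M NaCl. Survival was followed, with deaths assigned to tumour by necropsy or to drug toxicity by set criteria. Life span is given as mean ± SD.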

L1210 [2] = assay: Antitumor activity expressed percentage increase in life span was determined against inoculated L1210 leukemia cells (1*10e5) in mice by 22.5 mg/kg dosage of compound (qd (x 3), for days 1, 4, 7,10,13,16); assay type: functional; details: Mus musculus
Summary of the method: (§2)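 L1210 cells were given intraperitoneally to female mice (~18 g). Freshly prepared drug was injected at 0.01 mL/g, dose per injection, and saline-injected controls were run. The end point was duration of survival. ILS was calculated as percent increase in mean life span over controls. Mice surviving 60 days or more counted as long-term survivors, scored as 60 days.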

L1210 [3] = assay: Antitumor activity expressed percentage increase in life span was determined against inoculated L1210 leukemia cells (1*10e6) in mice by 22.5 mg/kg dosage of compound (qd (x 3), for days 1, 4, 7); assay type: functional; details: Mus musculus; summary of the method: as §2
L1210 [4] = assay: Antitumor activity expressed percentage increase in life span was determined against inoculated L1210 leukemia cells (1*10e5) in mice by 45 mg/kg dosage of compound (qd (x 3), for days 1,5,9); assay type: functional; details: Mus musculus; summary of the method: as §2
L1210 [5] = assay: Antitumor activity expressed percentage increase in life span was determined against inoculated L1210 leukemia cells (1*10e6) in mice by 5.6 mg/kg dosage of compound (qd (x 3), for days 1, 4, 7,10,13,16); assay type: functional; details: Mus musculus
L1210 [6] = assay: Antitumor activity expressed as life span was determined against inoculated L1210 leukemia cells (1*10e6) in mice by 180 mg/kg dosage of compound (qd (x 3), for days 1, 4, 7); assay type: functional, Mus musculus; summary of the method: as §1
L1210 [7] = assay: Antitumor activity expressed percentage increase in life span was determined against inoculated L1210 leukemia cells (1*10e6) in mice by 70 mg/kg dosage of compound (qd (x 3), for days 1-7); assay type: functional; details: Mus musculus
Summary of the method: (§3)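 Female mice of about 18 g (BDF1, DBA/2 or C57Bl/6 stocks used) were inoculated intraperitoneally with 1 × 10^6 L1210 cells. Freshly prepared drug was given once daily from about 24 h after inoculation at 0.01 mL/g, with the dose stated per injection. Controls received 0.154 M NaCl, and groups held 6 mice. %ILS was taken from mean survival, with mice alive at 60 days or more counted as 60 days.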

L1210 [8] = assay: Antitumor activity expressed as life span was determined against inoculated L1210 leukemia cells (1*10e6) in mice by 70 mg/kg dosage of compound (qd (x 3), for days 1, 4, 7); assay type: functional, Mus musculus; summary of the method: as §1
L1210 [9] = assay: Antitumor activity expressed as life span was determined against inoculated L1210 leukemia cells (1*10e6) in mice by 11.3 mg/kg dosage of compound (qd (x 3), for days 1, 4, 7,10,13,16); assay type: functional, Mus musculus; summary of the method: as §1
L1210 [10] = assay: Antitumor activity expressed as life span was determined against inoculated L1210 leukemia cells (1*10e6) in mice by 11.3 mg/kg dosage of compound (qd (x 3), for days 1, 4, 7); assay type: functional, Mus musculus; summary of the method: as §1
L1210 [11] = assay: Antitumor activity expressed percentage increase in life span was determined against inoculated L1210 leukemia cells (1*10e6) in mice by 90 mg/kg dosage of compound (qd (x 3), for days 1, 4, 7); assay type: functional; details: Mus musculus; summary of the method: as §3
L1210 [12] = assay: Antitumor activity expressed as life span was determined against inoculated L1210 leukemia cells (1*10e6) in mice by 22.5 mg/kg dosage of compound (qd (x 3), for days 1, 4, 7); assay type: functional, Mus musculus; summary of the method: as §1
L1210 [13] = assay: Antitumor activity expressed percentage increase in life span was determined against inoculated L1210 leukemia cells (1*10e5) in mice by 22.5 mg/kg dosage of compound (qd (x 3), for days 1, 4, 7); assay type: functional; details: Mus musculus; summary of the method: as §2
L1210 [14] = assay: Antitumor activity expressed as life span was determined against inoculated L1210 leukemia cells (1*10e5) in mice by 5.6 mg/kg dosage of compound (q 3 h (x 8), for days 1, 4, 7,10,13,16)
L1210 [15] = assay: Antitumor activity expressed percentage increase in life span was determined against inoculated L1210 leukemia cells (1*10e6) in mice by 180 mg/kg dosage of compound (qd (x 3), for days 1, 4, 7); assay type: functional; details: Mus musculus; summary of the method: as §2
L1210 [16] = assay: Antitumor activity expressed percentage increase in life span was determined against inoculated L1210 leukemia cells (1*10e5) in mice by 17.3 mg/kg dosage of compound (qd (x 3), for days 1,5,9); assay type: functional; details: Mus musculus; summary of the method: as §2
L1210 [17] = assay: Antitumor activity expressed as life span was determined against inoculated L1210 leukemia cells (1*10e5) in mice by 17.3 mg/kg dosage of compound (qd (x 3), for days 1,5,9); assay type: functional, Mus musculus; summary of the method: as §1

Nc1nc(Br)nc2c1ncn2[C@H]1C[C@H](O)[C@@H](CO)O1
Life span (L1210 [1]): 7 days
ILS at 22.5 mg/kg (L1210 [2]): 153%
ILS at 22.5 mg/kg (L1210 [3]): 137%
ILS at 45 mg/kg (L1210 [4]): 387%
ILS at 5.6 mg/kg (L1210 [5]): 48%
Life span (L1210 [6]): 5 days
ILS at 70 mg/kg (L1210 [7]): 11%
Life span (L1210 [8]): 6.5 days
Life span (L1210 [9]): 13.17 days
Life span (L1210 [10]): 12.92 days
ILS at 90 mg/kg (L1210 [11]): 11%
Life span (L1210 [12]): 15 days
ILS at 22.5 mg/kg (L1210 [13]): 224%
Life span (L1210 [14]): 11.83 days
ILS at 180 mg/kg (L1210 [15]): 0%
ILS at 17.3 mg/kg (L1210 [16]): 81%
Life span (L1210 [17]): 14 days
